Measured values from ChEMBL document CHEMBL2407075, “Sulphonamido-quinoxalines: search for anticancer agent” (Eur J Med Chem, 2013).

Tests used:
Type in all cases: functional
[1] = test system: UACC-62; experiment: Growth inhibition of human UACC62 cells assessed as cell growth at 10^-4 M after 48 hrs by sulforhodamine B assay; details: UACC-62, 48 h, read-out: Activity
[2] = test system: HCT-116; experiment: Growth inhibition of human HCT116 cells assessed as cell growth at 10^-4 M after 48 hrs by sulforhodamine B assay; details: HCT-116, 48 h, read-out: Activity
Outline: (§1)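 Five-dose screen at NCI. Cells in RPMI 1640 with 5% FBS and 2 mM L-glutamine, seeded at 5000–40,000 cells/well and grown 24 h at 37 °C, 5% CO2 before dosing, with time-zero plates TCA-fixed. Drug diluted from DMSO stock to 0.01, 0.1, 1, 10 and 100 µM final, 48 h. Cells fixed with cold TCA (10% final), stained with 0.4% SRB and read at 515 nm. Percent growth from Tz, control and test absorbances; GI50, TGI and LC50 from dose-response curves.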

[3] = test system: NCI-H460; experiment: Growth inhibition of human NCI-H460 cells assessed as cell growth at 10^-4 M after 48 hrs by sulforhodamine B assay; details: NCI-H460, 48 h, read-out: Activity
[4] = test system: HL-60(TB); experiment: Growth inhibition of human HL-60(TB) cells assessed as cell growth at 10^-4 M after 48 hrs by sulforhodamine B assay; details: HL-60, 48 h, read-out: Activity
Outline: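 HL-60(TB) suspension cells were treated 48 h at 37 °C within the five-dose series (0.01–100 µM), fixed with 16% final TCA and SRB-stained, read at 515 nm. Percentage growth at each concentration = (Ti−Tz)/(C−Tz)×100, or (Ti−Tz)/Tz×100 when Ti<Tz, with time-zero (Tz) and untreated control (C) plates.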

[5] = Growth inhibition of human Hs 578T cells assessed as cell growth at 10^-5 M after 48 hrs by sulforhodamine B assay; details: read-out: Activity; outline: as §1
[6] = test system: SF-295; experiment: Growth inhibition of human SF295 cells assessed as cell growth at 10^-5 M after 48 hrs by sulforhodamine B assay; details: SF-295, 48 h, read-out: Activity
[7] = test system: NCI-H226; experiment: Growth inhibition of human NCI-H226 cells assessed as cell growth at 10^-5 M after 48 hrs by sulforhodamine B assay; details: NCI-H226, 48 h, read-out: Activity
[8] = test system: K562; experiment: Growth inhibition of human K562 cells assessed as cell growth at 10^-5 M after 48 hrs by sulforhodamine B assay; details: K562, 48 h, read-out: Activity
[9] = test system: CAKI-1; experiment: Growth inhibition of human CAKI-1 cells assessed as cell growth at 10^-6 M after 48 hrs by sulforhodamine B assay; details: CAKI-1, 48 h, read-out: Activity
Outline: (§2)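 Five-dose NCI-60 run (0.01, 0.1, 1, 10 and 100 µM, as 10-fold dilutions from a DMSO stock made at 400× the top final level). Cells were grown in RPMI 1640 with 5% FBS and 2 mM glutamine and plated for 24 h. They were then exposed for 48 h at 37 °C and 5% CO2. TCA fixation was followed by SRB staining with A515 read-out. Percent growth was taken relative to time-zero and control plates.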

[10] = test system: U-251; experiment: Growth inhibition of human U251 cells assessed as cell growth at 10^-6 M after 48 hrs by sulforhodamine B assay; details: U-251, 48 h, read-out: Activity
[11] = test system: HT-29; experiment: Growth inhibition of human HT-29 cells assessed as cell growth at 10^-6 M after 48 hrs by sulforhodamine B assay; details: HT-29, 48 h, read-out: Activity; outline: as §1
[12] = Growth inhibition of human HCC2998 cells assessed as cell growth at 10^-6 M after 48 hrs by sulforhodamine B assay; details: HCC 2998, 48 h, read-out: Activity; outline: as §1
[13] = test system: COLO 205; experiment: Growth inhibition of human COLO205 cells assessed as cell growth at 10^-6 M after 48 hrs by sulforhodamine B assay; details: COLO 205, 48 h, read-out: Activity; outline: as §2
[14] = test system: T47D; experiment: Growth inhibition of human T47D cells assessed as cell growth at 10^-7 M after 48 hrs by sulforhodamine B assay; details: read-out: Activity
[15] = test system: MDA-MB-231; experiment: Growth inhibition of human MDA-MB-231 cells assessed as cell growth at 10^-7 M after 48 hrs by sulforhodamine B assay; details: MDA-MB-231, 48 h, read-out: Activity
[16] = test system: CAKI-1; experiment: Growth inhibition of human CAKI-1 cells assessed as cell growth at 10^-7 M after 48 hrs by sulforhodamine B assay; details: CAKI-1, 48 h, read-out: Activity; outline: as §2
[17] = test system: 786-0; experiment: Growth inhibition of human 786-0 cells assessed as cell growth at 10^-7 M after 48 hrs by sulforhodamine B assay; details: 786-0, 48 h, read-out: Activity; outline: as §2
[18] = test system: MDA-MB-231; experiment: Growth inhibition of human MDA-MB-231 cells assessed as cell growth at 10^-8 M after 48 hrs by sulforhodamine B assay; details: MDA-MB-231, 48 h, read-out: Activity
[19] = test system: DU-145; experiment: Growth inhibition of human DU145 cells assessed as cell growth at 10^-8 M after 48 hrs by sulforhodamine B assay; details: DU-145, 48 h, read-out: Activity; outline: as §2
[20] = test system: SK-MEL-5; experiment: Growth inhibition of human SK-MEL-5 cells assessed as cell growth at 10^-8 M after 48 hrs by sulforhodamine B assay; details: SK-MEL-5, 48 h, read-out: Activity
[21] = test system: SF-295; experiment: Growth inhibition of human SF295 cells assessed as cell growth at 10^-8 M after 48 hrs by sulforhodamine B assay; details: SF-295, 48 h, read-out: Activity
[22] = test system: SW-620; experiment: Growth inhibition of human SW620 cells assessed as cell growth at 10^-8 M after 48 hrs by sulforhodamine B assay; details: SW-620, 48 h, read-out: Activity
[23] = test system: HOP-92; experiment: Growth inhibition of human HOP92 cells assessed as cell growth at 10^-8 M after 48 hrs by sulforhodamine B assay; details: HOP-92, 48 h, read-out: Activity; outline: as §1
[24] = test system: ACHN; experiment: Growth inhibition of human ACHN cells after 48 hrs by sulforhodamine B assay; details: for CC50: read-out: LC50 (the source's name)
Outline: (§3)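 Adherent cells in RPMI 1640 with 5% FBS and 2 mM L-glutamine were plated at 5000–40,000 cells/well and grown 24 h. Five concentrations (0.01–100 µM, DMSO stock) were added for 48 h at 37 °C. Cells were fixed with cold TCA (10% final) and stained with SRB, read at 515 nm. GI50 came from log concentration–growth curves against time-zero and control plates.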

[25] = Growth inhibition of human HCC2998 cells after 48 hrs by sulforhodamine B assay; details: HCC 2998, 48 h; for CC50: read-out: LC50 (the source's name); outline: as §3
[26] = test system: K562; experiment: Growth inhibition of human K562 cells after 48 hrs by sulforhodamine B assay; details: K562, 48 h; for CC50: read-out: LC50 (the source's name)
Outline: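 Five-dose NCI 60 screen at 0.01, 0.1, 1, 10 and 100 µM, 48 h exposure after 24 h preincubation, in RPMI 1640 with 5% FBS and 2 mM glutamine. Fixed with TCA (10% final for adherent cells, 16% for suspension cells), stained with SRB, A515 read. Percent growth uses time-zero (Tz), control and treated plates. GI50, TGI and LC50 are read from the dose-response curves.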

Q: For `O=S(=O)(Nc1ccc(Cl)cc1)c1ccc2nc(-c3ccccc3)c(-c3ccccc3)nc2c1`, which growth at 100 µM [1] is on record?
A: 62%

Q: And the growth at 100 µM [2]?
A: 52%

Q: What about the growth at 100 µM [3] of the same compound?
A: 68%

Q: What about the growth at 100 µM [4] of the same compound?
A: 45%

Q: And the growth at 10 µM [5]?
A: 3%

Q: And the growth at 10 µM [6]?
A: -53%

Q: And the growth at 10 µM [7]?
A: -29%

Q: And the growth at 10 µM [8]?
A: 11%

Q: What about the growth at 1 µM [9] of the same compound?
A: 89%

Q: And the growth at 1 µM [10]?
A: 87%

Q: And the growth at 1 µM [11]?
A: 85%

Q: What about the growth at 1 µM [12] of the same compound?
A: 102%

Q: And the growth at 1 µM [13]?
A: 103%

Q: What about the growth at 0.1 µM [14] of the same compound?
A: 90%

Q: And the growth at 0.1 µM [15]?
A: 101%

Q: What about the growth at 0.1 µM [16] of the same compound?
A: 88%

Q: What about the growth at 0.1 µM [17] of the same compound?
A: 88%

Q: What about the growth at 0.01 µM [18] of the same compound?
A: 99%

Q: What about the growth at 0.01 µM [19] of the same compound?
A: 105%

Q: And the growth at 0.01 µM [20]?
A: 95%

Q: And the growth at 0.01 µM [21]?
A: 92%

Q: And the growth at 0.01 µM [22]?
A: 93%

Q: What about the growth at 0.01 µM [23] of the same compound?
A: 96%

Q: What about the TGI [24] of the same compound?
A: > 100 µM

Q: What about the CC50 [24] of the same compound?
A: > 100 µM

Q: And the TGI [25]?
A: > 100 µM

Q: What about the CC50 [25] of the same compound?
A: > 100 µM

Q: What about the TGI [26] of the same compound?
A: > 100 µM

Q: And the CC50 [26]?
A: > 100 µM

Q: Which growth at 100 µM [1] does the source give for `O=S(=O)(Nc1ccccn1)c1ccc2nc(-c3ccccc3)c(-c3ccccc3)nc2c1` here?
A: 64%

Q: And the growth at 100 µM [2]?
A: 39%

Q: And the growth at 100 µM [3]?
A: 65%

Q: And the growth at 100 µM [4]?
A: 29%

Q: And the growth at 10 µM [5]?
A: -11%

Q: And the growth at 10 µM [6]?
A: -56%

Q: And the growth at 10 µM [7]?
A: -35%

Q: And the growth at 10 µM [8]?
A: 9%

Q: What about the growth at 1 µM [9] of the same compound?
A: 102%

Q: What about the growth at 1 µM [10] of the same compound?
A: 84%

Q: And the growth at 1 µM [11]?
A: 79%

Q: What about the growth at 1 µM [12] of the same compound?
A: 100%

Q: And the growth at 1 µM [13]?
A: 94%

Q: What about the growth at 0.1 µM [14] of the same compound?
A: 85%

Q: And the growth at 0.1 µM [15]?
A: 107%

Q: And the growth at 0.1 µM [16]?
A: 93%

Q: What about the growth at 0.1 µM [17] of the same compound?
A: 92%

Q: What about the growth at 0.01 µM [18] of the same compound?
A: 110%

Q: What about the growth at 0.01 µM [19] of the same compound?
A: 102%

Q: What about the growth at 0.01 µM [20] of the same compound?
A: 95%

Q: What about the growth at 0.01 µM [21] of the same compound?
A: 86%

Q: What about the growth at 0.01 µM [22] of the same compound?
A: 101%

Q: What about the growth at 0.01 µM [23] of the same compound?
A: 94%

Q: What about the TGI [24] of the same compound?
A: > 100 µM

Q: What about the CC50 [24] of the same compound?
A: > 100 µM

Q: What about the CC50 [25] of the same compound?
A: > 100 µM

Q: What about the GI50 [26] of the same compound?
A: 2.72 µM

Q: What about the TGI [26] of the same compound?
A: > 100 µM

Q: And the CC50 [26]?
A: > 100 µM
